Source: ChEMBL document CHEMBL2331117 (J Med Chem, 2013)

How the values were obtained:
[1] = test system: Plasma; assay: Plasma concentration in athymic mouse plasma xenografted with human PC3 cells at 100 mg/kg, po after 32 hrs; assay type: ADME, organism-based, PC-3; design: dose 100 mg/kg, route oral; details: in vivo, BLD = below limit of detection
[2] = Clearance in Beagle dog at 3 mg/kg, iv; assay type: ADME, organism-based, Canis lupus familiaris; design: dose 3 mg/kg, route intravenous; details: in vivo
Outline: (§1)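 Single-dose PK: female athymic nude mice (10 mg/kg), female CD rats and male beagle dogs (3 mg/kg), male cynomolgus monkeys (3 mg/kg), given iv and by oral gavage. Solution in EPW (5% ethanol/45% PEG400/water), with 1:2 HCl (m/m) for mouse, rat and dog and 1:1.5 HCl (m/m) for monkey. Plasma levels followed over 24 h.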

[3] = test system: Mus musculus; assay: In vivo inhibition of mTORC2-mediated phosphorylation of AKT at […] in human PC3 cells xenografted into athymic nude mouse at 100 mg/kg, po after 1 hr by Western blotting analysis relative to control; assay type: functional; details: PC-3, 1 h
Outline: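 Human PC-3 cells were implanted subcutaneously into the hindflank of male nude mice aged 5−8 weeks, at 3 × 10^6 cells (passages 10−14, >95% viability) in ice-cold HBSS. At a tumor size of 200−500 mg, mice got one oral 100 mg/kg dose. Tumors were taken at 1, 4, 8, 16, 24 and 32 h. Lysates (n = 5 per group) were pooled, and phospho-AKT (T308) was read by Western blot, normalized to α-tubulin.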

[4] = Tmax in Beagle dog at 3 mg/kg, po; assay type: ADME, organism-based, Canis lupus familiaris; design: dose 3 mg/kg, route oral; details: in vivo
[5] = Tmax in cynomolgus monkey at 3 mg/kg, po; assay type: ADME, organism-based, Macaca fascicularis; design: dose 3 mg/kg, route oral; details: in vivo
[6] = AUC (0 to infinity) in Beagle dog at 3 mg/kg, po; assay type: ADME, organism-based, Canis lupus familiaris; design: time infinity, dose 3 mg/kg, route oral; details: plasma; outline: as §1
[7] = Plasma protein binding in mouse at 5 uM; assay type: ADME, cell-free; details: read-out: PPB (converted)
[8] = test system: Mus musculus; assay: In vivo inhibition of mTORC1-mediated phosphorylation of 4EBP1 at ([…]) in human PC3 cells xenografted into athymic nude mouse at 100 mg/kg, po after 24 hrs by Western blotting analysis relative to control; assay type: functional; details: PC-3, 24 h
Outline: (§2)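 PC-3 cells grown in DMEM with 20% FBS were implanted subcutaneously at 3 × 10^6 cells in ice-cold HBSS into the hindflank of 5−8 week old male nude mice. At tumor size 200−500 mg, mice received a single oral dose of 100 mg/kg. Plasma and tumors were collected at 1, 4, 8, 16, 24 and 32 h. Tumor lysates from each group (n = 5) were pooled. Phospho-proteins were quantified by Western blot and normalized to α-tubulin.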

[9] = Half life in Beagle dog at 3 mg/kg, iv; assay type: ADME, organism-based, Canis lupus familiaris; design: dose 3 mg/kg, route intravenous; details: in vivo; outline: as §1
[10] = target: RAC-alpha serine/threonine-protein kinase (Homo sapiens, UniProt P31749); assay: Inhibition of AKT1 (unknown origin)
[11] = target: RAF proto-oncogene serine/threonine-protein kinase (Homo sapiens, UniProt P04049); assay: Inhibition of cRAF (unknown origin)
[12] = test system: Mus musculus; assay: In vivo inhibition of mTORC1-mediated phosphorylation of pS6 at (serine 240/244) in human MCF7 cells xenografted into athymic nude mouse at 100 mg/kg, po after 4 hrs by Western blotting analysis relative to control; assay type: functional; details: MCF7, 4 h
Outline: (§3)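 MCF-7 cells (DMEM, 10% FBS) were implanted subcutaneously at 5 × 10^6 cells in 50% cold HBSS/50% growth-factor-reduced matrigel into the hindflank of 5−8 week old female nude mice. At tumor size 40−150 mg, mice received a single oral dose of 100 mg/kg. Tumor lysates were pooled per group. Phospho-AKT (S473, T308), p70S6K (T389), S6 (S240/244) and 4E-BP1 (T37/46) were measured by Western blot normalized to α-tubulin.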

[13] = test system: Mus musculus; assay: In vivo inhibition of mTORC1-mediated phosphorylation of pS6 at (serine 240/244) in human PC3 cells xenografted into athymic nude mouse at 100 mg/kg, po after 16 hrs by Western blotting analysis relative to control; assay type: functional; details: PC-3, 16 h; outline: as §2
[14] = Clearance in athymic nude mouse at 10 mg/kg, iv; assay type: ADME, organism-based; design: dose 10 mg/kg, route intravenous; details: in vivo; outline: as §1
[15] = target: Platelet-derived growth factor receptor beta (Homo sapiens, UniProt P09619); assay: Inhibition of PDGFRbeta (unknown origin)
[16] = test system: Mus musculus; assay: In vivo inhibition of mTORC1-mediated phosphorylation of 4EBP1 at ([…]) in human MCF7 cells xenografted into athymic nude mouse at 100 mg/kg, po after 24 hrs by Western blotting analysis relative to control; assay type: functional; details: MCF7, 24 h
[17] = test system: Mus musculus; assay: In vivo inhibition of mTORC2-mediated phosphorylation of AKT at […] in human MCF7 cells xenografted into athymic nude mouse at 100 mg/kg, po after 1 hr by Western blotting analysis relative to control; assay type: functional; details: MCF7, 1 h; outline: as §3
[18] = test system: Mus musculus; assay: In vivo inhibition of mTORC2-mediated phosphorylation of AKT at serine 473 in human PC3 cells xenografted into athymic nude mouse at 100 mg/kg, po after 4 hrs by Western blotting analysis relative to control; assay type: functional; details: PC-3, 4 h; outline: as §2
[19] = Tmax in CD rat at 3 mg/kg, po; assay type: ADME, organism-based; design: dose 3 mg/kg, route oral; details: in vivo
[20] = test system: Mus musculus; assay: In vivo inhibition of mTORC1-mediated phosphorylation of pS6 at (serine 240/244) in human PC3 cells xenografted into athymic nude mouse at 100 mg/kg, po after 32 hrs by Western blotting analysis relative to control; assay type: functional; details: PC-3, 32 h; outline: as §2
[21] = test system: Plasma; assay: Plasma concentration in athymic mouse plasma xenografted with human PC3 cells at 100 mg/kg, po after 24 hrs; assay type: ADME, organism-based, PC-3; design: dose 100 mg/kg, route oral; details: in vivo, BLD = below limit of detection
[22] = Volume of distribution at steady state in Beagle dog at 3 mg/kg, iv; assay type: ADME, organism-based, Canis lupus familiaris; design: dose 3 mg/kg, route intravenous; details: in vivo, read-out: Vdss
[23] = Plasma concentration in athymic mouse plasma xenografted with human MCF7 cells at 100 mg/kg, po after 8 hrs; assay type: ADME, organism-based; design: dose 100 mg/kg, route oral
[24] = test system: Mus musculus; assay: In vivo inhibition of mTORC1-mediated phosphorylation of p70S6K at […] in human PC3 cells xenografted into athymic nude mouse at 100 mg/kg, po after 16 hrs by Western blotting analysis relative to control; assay type: functional; details: PC-3, 16 h; outline: as §2
[25] = Oral bioavailability in cynomolgus monkey at 3 mg/kg; assay type: ADME, organism-based, Macaca fascicularis; details: in vivo
Outline: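 Male cynomolgus monkeys received 3 mg/kg intravenously and by oral gavage as a solution in EPW (5% ethanol/45% PEG400/water + 1:1.5 HCl m/m).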

[26] = Drug uptake in tumor of athymic mouse xenografted with human PC3 cells at 100 mg/kg, po after 8 hrs; assay type: ADME, organism-based, Neoplasm, PC-3; design: dose 100 mg/kg, route oral; details: read-out: Drug uptake
Outline: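 PC-3 cells (3 × 10⁶, passages 10–14, in ice-cold HBSS) were implanted sc in 5–8 week old male nude mice. Tumors of 200–500 mg received a single oral 100 mg/kg dose. Plasma and tumor were collected at 1, 4, 8, 16, 24 and 32 h and homogenized in buffer. Lysates were pooled per group (n = 5), and phospho-proteins were measured by Western blot normalized to α-tubulin.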

[27] = test system: Mus musculus; assay: In vivo inhibition of mTORC1-mediated phosphorylation of 4EBP1 at ([…]) in human PC3 cells xenografted into athymic nude mouse at 100 mg/kg, po after 16 hrs by Western blotting analysis relative to control; assay type: functional; details: PC-3, 16 h; outline: as §2

Chain of Platelet-derived growth factor receptor beta (P09619 whole entry): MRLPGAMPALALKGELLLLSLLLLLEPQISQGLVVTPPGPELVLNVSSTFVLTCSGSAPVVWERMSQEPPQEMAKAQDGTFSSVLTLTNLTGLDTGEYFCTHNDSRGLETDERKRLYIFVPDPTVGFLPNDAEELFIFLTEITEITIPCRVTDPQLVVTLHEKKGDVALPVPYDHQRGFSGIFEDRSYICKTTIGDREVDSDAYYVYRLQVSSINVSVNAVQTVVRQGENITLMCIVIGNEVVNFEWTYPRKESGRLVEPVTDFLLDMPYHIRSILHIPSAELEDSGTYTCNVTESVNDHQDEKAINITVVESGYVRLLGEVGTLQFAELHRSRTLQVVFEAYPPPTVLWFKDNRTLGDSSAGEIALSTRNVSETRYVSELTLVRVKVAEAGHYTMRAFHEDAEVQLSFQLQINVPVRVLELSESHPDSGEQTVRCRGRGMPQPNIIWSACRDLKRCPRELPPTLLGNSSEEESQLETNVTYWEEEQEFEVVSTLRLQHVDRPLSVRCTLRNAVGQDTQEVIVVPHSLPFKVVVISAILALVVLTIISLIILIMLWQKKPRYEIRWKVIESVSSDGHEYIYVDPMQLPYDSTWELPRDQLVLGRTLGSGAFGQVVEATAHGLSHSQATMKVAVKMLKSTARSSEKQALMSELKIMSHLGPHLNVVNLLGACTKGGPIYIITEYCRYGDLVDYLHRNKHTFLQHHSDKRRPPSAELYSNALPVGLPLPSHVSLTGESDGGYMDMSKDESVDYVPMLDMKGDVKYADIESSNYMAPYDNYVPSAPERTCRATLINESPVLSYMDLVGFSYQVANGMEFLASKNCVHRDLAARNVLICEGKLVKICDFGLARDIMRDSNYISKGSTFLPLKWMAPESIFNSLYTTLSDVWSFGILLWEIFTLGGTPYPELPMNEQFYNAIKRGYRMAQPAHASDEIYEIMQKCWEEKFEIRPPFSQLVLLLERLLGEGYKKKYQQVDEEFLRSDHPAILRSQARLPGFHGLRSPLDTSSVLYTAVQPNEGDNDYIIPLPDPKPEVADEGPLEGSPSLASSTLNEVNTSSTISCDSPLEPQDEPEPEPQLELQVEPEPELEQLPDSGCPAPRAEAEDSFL
Chain of RAC-alpha serine/threonine-protein kinase (P31749 whole entry): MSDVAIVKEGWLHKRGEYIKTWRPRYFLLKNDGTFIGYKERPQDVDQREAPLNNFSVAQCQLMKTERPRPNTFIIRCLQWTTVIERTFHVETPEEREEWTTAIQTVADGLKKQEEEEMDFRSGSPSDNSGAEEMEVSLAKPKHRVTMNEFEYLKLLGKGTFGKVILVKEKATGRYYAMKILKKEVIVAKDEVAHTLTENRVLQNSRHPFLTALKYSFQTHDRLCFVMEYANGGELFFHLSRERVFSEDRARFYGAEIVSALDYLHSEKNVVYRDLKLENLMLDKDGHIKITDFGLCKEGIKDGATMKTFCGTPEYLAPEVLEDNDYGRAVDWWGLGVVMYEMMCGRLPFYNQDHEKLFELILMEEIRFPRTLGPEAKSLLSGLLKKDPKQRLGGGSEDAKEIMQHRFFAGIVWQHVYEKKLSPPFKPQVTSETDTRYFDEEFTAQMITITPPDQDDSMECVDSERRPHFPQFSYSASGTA
Chain of RAF proto-oncogene serine/threonine-protein kinase (P04049 whole entry): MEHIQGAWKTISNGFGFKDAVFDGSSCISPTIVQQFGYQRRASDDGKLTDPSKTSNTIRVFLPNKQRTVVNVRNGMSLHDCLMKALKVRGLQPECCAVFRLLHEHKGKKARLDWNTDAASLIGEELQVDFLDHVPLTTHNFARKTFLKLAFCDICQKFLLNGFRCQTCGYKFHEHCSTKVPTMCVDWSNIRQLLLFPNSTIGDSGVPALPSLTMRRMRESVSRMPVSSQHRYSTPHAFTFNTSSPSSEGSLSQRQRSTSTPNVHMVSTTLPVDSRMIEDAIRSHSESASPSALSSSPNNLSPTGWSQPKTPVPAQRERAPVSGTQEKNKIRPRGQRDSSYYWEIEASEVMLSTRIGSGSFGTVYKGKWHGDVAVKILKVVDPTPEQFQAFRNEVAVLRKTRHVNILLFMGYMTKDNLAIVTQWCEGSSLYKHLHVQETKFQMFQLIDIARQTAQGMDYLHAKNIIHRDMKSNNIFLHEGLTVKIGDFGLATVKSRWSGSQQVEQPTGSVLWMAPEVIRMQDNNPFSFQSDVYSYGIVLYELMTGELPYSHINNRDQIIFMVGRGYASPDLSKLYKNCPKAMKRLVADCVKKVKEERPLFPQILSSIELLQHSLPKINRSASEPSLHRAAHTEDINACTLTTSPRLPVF

Cp [1]: BLD
clearance [2]: 9.97 mL/min/kg
Tmax [4]: 1 h
Tmax [5]: 2 h
AUC(0-inf) [6]: 7.66 µM·h
fraction unbound at 5 µM [7]: 0.16
half-life [9]: 6.11 h
IC50 [10]: > 3.5 µM
IC50 [11]: > 3.5 µM
clearance [14]: 45.8 mL/min/kg
IC50 [15]: > 3.5 µM
Tmax [19]: 0.5 h
Cp [21]: BLD
Vd [22]: 3.15 L/kg
concentration at 8 h [23]: 16.5 µM
bioavailability [25]: 53.4%
concentration at 8 h [26]: 25.5 µM
Compound: Cc1c(C(=O)N2CCOc3ccc(-c4ccc(N)nc4)cc3C2)ccc(S(C)(=O)=O)c1F
inhibition in vivo at 100 mg/kg [3]: -24%
inhibition in vivo at 100 mg/kg [8]: 19%
inhibition in vivo at 100 mg/kg [12]: 94%
inhibition in vivo at 100 mg/kg [13]: 71%
inhibition in vivo at 100 mg/kg [16]: -17%
inhibition in vivo at 100 mg/kg [17]: 6%
inhibition in vivo at 100 mg/kg [18]: 81%
inhibition in vivo at 100 mg/kg [20]: -20%
inhibition in vivo at 100 mg/kg [24]: 66%
inhibition in vivo at 100 mg/kg [27]: 51%
